Assay results from different studies.
Protocols differ between the studies behind these lines.
Target: Peripheral plasma membrane protein CASK (CASK, Homo sapiens, UniProt O14936)
One construct used (O14936 1-926): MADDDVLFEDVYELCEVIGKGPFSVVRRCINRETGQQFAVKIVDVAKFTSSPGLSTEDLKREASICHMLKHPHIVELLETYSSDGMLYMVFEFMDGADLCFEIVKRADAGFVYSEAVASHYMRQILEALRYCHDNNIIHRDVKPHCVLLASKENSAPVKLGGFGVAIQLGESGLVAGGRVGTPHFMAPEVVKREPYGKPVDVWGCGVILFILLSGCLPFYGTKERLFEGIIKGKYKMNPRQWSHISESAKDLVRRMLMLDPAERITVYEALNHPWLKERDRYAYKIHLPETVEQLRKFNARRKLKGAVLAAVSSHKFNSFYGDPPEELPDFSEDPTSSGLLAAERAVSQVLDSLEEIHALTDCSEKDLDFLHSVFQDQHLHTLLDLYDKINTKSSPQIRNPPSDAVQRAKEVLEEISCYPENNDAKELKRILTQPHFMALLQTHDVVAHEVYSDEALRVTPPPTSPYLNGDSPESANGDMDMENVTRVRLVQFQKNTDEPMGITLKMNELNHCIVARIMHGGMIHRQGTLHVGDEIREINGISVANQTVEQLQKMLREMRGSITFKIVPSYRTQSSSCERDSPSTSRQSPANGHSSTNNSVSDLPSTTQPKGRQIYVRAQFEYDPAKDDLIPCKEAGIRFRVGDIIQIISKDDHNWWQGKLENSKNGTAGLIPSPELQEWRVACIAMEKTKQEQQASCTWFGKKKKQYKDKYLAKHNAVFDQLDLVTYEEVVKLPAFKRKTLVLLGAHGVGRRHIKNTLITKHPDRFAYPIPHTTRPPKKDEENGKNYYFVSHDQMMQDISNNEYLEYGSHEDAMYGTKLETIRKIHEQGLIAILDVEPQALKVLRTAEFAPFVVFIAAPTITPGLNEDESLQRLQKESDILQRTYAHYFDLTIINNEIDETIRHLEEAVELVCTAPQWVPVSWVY

Cc1c(NC(=O)c2cc(C(N)=O)nc3cc(F)ccc23)c(C(F)(F)F)nn1Cc1ccc(C#N)cc1  remaining binding (cell-free assay, competition with immobilised ligand; 1 µM): 71%
FC(F)(F)Oc1cccc(-c2cnc3ccc(-c4ccncc4)nn23)c1  remaining binding (cell-free assay, competition with immobilised ligand; 5 µM): 50%
C=CC(=O)N1CCC(C(=O)NCC(=O)N2CCN(c3nc(-c4cnc(N)nc4C(F)F)nc(N4CCOCC4)n3)CC2)CC1  remaining binding (binding, competition with immobilised ligand; 1 µM): 69%
Nc1ncc2c(n1)-c1c([nH]c3ccc(C#CC4CC4)cc13)CCCC2  remaining binding (binding, competition with immobilised ligand; 1 µM): 88%
CCC(=N\O)/C(C)=C/c1ccc(F)cc1  remaining binding (cell-free assay, competition with immobilised ligand; 1 µM): 70%
c1cnn2ncc(-c3ccnc(N4CCC45COC5)n3)c2c1  remaining binding (binding; 1 µM): 81%
O=C(NCCCN1CCOCC1)c1ccc(Nc2ncc(Cl)c(-c3ccc(Cl)s3)n2)cc1  remaining binding (binding, competition with immobilised ligand; 1 µM): 98%
CN(CCCC(F)(F)F)c1nccc(-c2cnn3ncccc23)n1  remaining binding (binding; 1 µM): 100%
Cc1nc(C2CCN(C(=O)c3ccc(OC(F)(F)F)cc3N)CC2)c2ncc(N3CCN(C)CC3)cc2n1  remaining binding (cell-free assay, competition with immobilised ligand; 1 µM): 87%
O=C(c1ccc(Nc2nccc(-c3cc4ccccc4s3)n2)cc1)N1CCC(N2CCCC2)CC1  remaining binding (binding, competition with immobilised ligand; 1 µM): 85%
N[C@@H]1CCN(c2nccc(-c3cnn4ncccc34)n2)C1  remaining binding (binding; 1 µM): 100%
CCCCN(CCCC)C(=O)CN1C[C@@H](c2cc(OC)c3c(c2)OCO3)[C@H](C(=O)O)[C@H]1CC(C)(C)CCC  remaining binding (cell-free assay, competition with immobilised ligand; 1 µM): 90.5%
CN(C)c1ncc(F)c(-c2cnn3ncccc23)n1  remaining binding (binding, competition with immobilised ligand; 1 µM): 79%
COc1cnc(Nc2cccc(S(N)(=O)=O)c2)nc1N1CCN(c2ccccc2)CC1  remaining binding (binding, competition with immobilised ligand; 1 µM): 95%
Cn1nc(C(=O)NCc2ccc(C(=O)O)cc2)cc1-c1ccc2[nH]ccc2c1  remaining binding (cell-free assay, competition with immobilised ligand; 0.1 µM): 69%
O=C(c1ccc(Nc2ncc(Cl)c(-c3ccc(Cl)s3)n2)cc1)N1CCC(N2CCCC2)CC1  remaining binding (binding, competition with immobilised ligand; 1 µM): 87%
O=C(NCC1CCOCC1)c1n[nH]cc1NC(=O)c1c(F)cccc1F  remaining binding (binding, competition with immobilised ligand; 1 µM): 61%
C[C@H]1CCN(c2nccc(-c3cnn4ncccc34)n2)C1  remaining binding (binding; 1 µM): 74%
C[C@@H](c1ccc(-n2cnc3c(N)ncnc32)cc1)N1CCc2nn(C)c(Cc3ccccc3)c2C1=O  remaining binding (binding, competition with immobilised ligand; 0.1 µM): 80%
O=C(O)[C@@H]1[C@@H](Cn2nnc3ccccc3c2=O)CC[C@H]1C(=O)c1ccc(OCCC2CCOCC2)cc1  remaining binding (cell-free assay, competition with immobilised ligand; 1 µM): 100%
CN(C)c1nccc(-c2cnn3ncccc23)n1  remaining binding (binding, competition with immobilised ligand; 1 µM): 90%
